ChEMBL document CHEMBL1914450, “1,7-Naphthyridine 1-oxides as novel potent and selective inhibitors of p38 mitogen activated protein kinase” (J Med Chem, 2011)
Converted amounts (≈) assume the structure as drawn.

Assays:
[1] = Metabolic stability in human liver microsomes assessed as metabolic rate at 5 uM after 30 mins by UPLC-MS/MS analysis; type: ADME, Microsome; settings: read-out: Activity
Summary of the method: (§1)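 Test compound at 5 μM incubated 30 min at 37 °C with liver microsomes (1 mg/mL protein), with and without NADPH. Parent compound quantified by UPLC-MS/MS. Metabolic rate taken from parent peak area with NADPH versus without.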

[2] = Solubility of the compound at pH 1.0; type: physicochemical; settings: buffer
[3] = Cmax in Wistar rat at 10 mg/kg, po by UPLC-MS/MS analysis; type: ADME, organism-based; set-up: dose 10 mg/kg, route oral; settings: in vivo
Summary of the method: (§2)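 Male Wistar rats received 1 mg/kg iv or 10 mg/kg po. Blood was drawn from the retro-orbital plexus at set time points and centrifuged (3000 rpm, 10 min, 4 °C). Plasma was stored at −20 °C and prepared by protein precipitation for analysis. Oral exposure was measured over 0–6 h. Values are mean ± SD, n = 2.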

[4] = Volume of distribution at steady state in Wistar rat at 1 mg/kg, iv by UPLC-MS/MS analysis; type: ADME, organism-based; set-up: dose 1 mg/kg, route intravenous; settings: in vivo, read-out: Vdss
Summary of the method: (§3)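 Wistar rats dosed 1 mg/kg iv or 10 mg/kg po. Blood drawn from the retro-orbital plexus at set time points. Plasma separated by centrifugation (3000 rpm, 10 min, 4 °C) and stored at −20 °C until analysis. Values are mean of n = 2.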

[5] = Metabolic stability in rat liver microsomes assessed as metabolic rate at 5 uM after 30 mins by UPLC-MS/MS analysis; type: ADME, Microsome; settings: read-out: Activity; summary of the method: as §1
[6] = Solubility of the compound at pH 7.4; type: physicochemical; settings: buffer
[7] = Tmax in Wistar rat at 10 mg/kg, po by UPLC-MS/MS analysis; type: ADME, organism-based; set-up: dose 10 mg/kg, route oral; settings: in vivo; summary of the method: as §3
Rattus norvegicus [8] = test: (§4) AUC (0 to 6 hrs) in Wistar rat at 10 mg/kg, po by UPLC-MS/MS analysis; type: ADME, organism-based, Plasma; set-up: time < 6 hr, dose 10 mg/kg, route oral; settings: in vivo, 6 h; summary of the method: as §2
Rattus norvegicus [9] = test: (§5) Bioavailability in Wistar rat at 10 mg/kg, po and at 1 mg/kg, iv measured up to 6 hrs; type: ADME, organism-based; settings: in vivo, 6 h; summary of the method: as §2
[10] = Half life in Wistar rat at 1 mg/kg, iv by UPLC-MS/MS analysis; type: ADME, organism-based; set-up: dose 1 mg/kg, route intravenous; settings: in vivo; summary of the method: as §2
[11] = as §4; type: ADME, organism-based, Plasma; set-up: time < 6 hr, dose 10 mg/kg, route oral; settings: Wistar, plasma; summary of the method: as §2
[12] = Clearance in Wistar rat at 1 mg/kg, iv by UPLC-MS/MS analysis; type: ADME, organism-based; set-up: dose 1 mg/kg, route intravenous; settings: in vivo; summary of the method: as §2
[13] = as §5; type: ADME, organism-based; settings: Wistar, in vivo; summary of the method: as §2

Row | metabolised at 0.5 h, 5 µM [1] | solubility [2] | Cmax [3] | Vd [4] | metabolised at 0.5 h, 5 µM [5] | solubility [6] | Tmax [7] | AUC (Rattus norvegicus [8]) | F (Rattus norvegicus [9]) | half-life [10] | AUC(0-t) at 6 h [11] | clearance [12] | bioavailability [13] | Compound
1 | < 5% | 41 µg/mL (≈ 118 µM) | 5300 nM | 1.7 L/kg | 9% | 27 µg/mL (≈ 77.5 µM) | 3.5 h | 29.5 µM·h | 38% | 7.4 h |  |  |  | Cc1ccccc1-c1c2nccc(-c3ccc(F)cc3F)c2cc[n+]1[O-]
2 |  |  | 200 nM | 13.7 L/kg |  |  | 0.3 h |  |  | 2.3 h | 0.48 µM·h | 102 mL/min/kg | 16% | [O-][n+]1ccc2c(-c3ccc(F)cc3F)cc(C3CCNCC3)nc2c1-c1c(Cl)cccc1Cl
3 |  |  | 90 nM | 10.3 L/kg |  |  | 0.3 h |  |  | 4.6 h | 0.05 µM·h | 59 mL/min/kg | < 10% | [O-][n+]1ccc2c(-c3ccc(F)cc3F)cc(NC3CCNCC3)nc2c1-c1c(F)cccc1F
